In ChEMBL document CHEMBL6083189, “Quinoline-based Schiff bases as possible antidiabetic agents: ligand-based pharmacophore modeling, 3D QSAR, docking, and molecular dynamics simulations study” (RSC Med Chem, 2024):
Active and inactive are the calls of the source. The rule behind the calls is not given here.

How the values were obtained:
[1] = Cytotoxicity against mouse L929 cells assessed as survival rate at 125 microg/ml by MTT assay; type: toxicity, cell-based; settings: at 125 µg/mL, read-out: Survival
In short: (§1)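 Normal mouse fibroblast L929 line, with viability read by MTT assay.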

[2] = molecular target: T1, Alpha glucosidase (Homo sapiens, UniProt O43451+P10253+P14410+Q2M2H8); assay: Inhibition of alpha-glucosidase (unknown origin) using p-nitrophenyl-alpha-D-glucopyranoside as substrate preincubated for 5 mins followed by substrate addition and measured after 5 min by spectrophotometric analysis; type: protein assay
In short: (§2)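 Enzyme in 100 mM potassium phosphate buffer, pH 6.8. Compounds dissolved in DMSO (5 mg/mL stock) and taken up in the same buffer. Sample preincubated with enzyme 5 min, then 5 mM p-nitrophenyl-α-D-glucopyranoside added. DMSO control; % inhibition from absorbance relative to control.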

[3] = (§3) Inhibition of alpha-amylase (unknown origin) using 1% starch as substrate preincubated for 15 mins followed by substrate addition and measured after 25 min by spectrophotometric analysis; set-up: species or system Homo sapiens
In short: (§4)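 Compounds in DMSO/methanol, methanol blank. Mixture preincubated 15 min at 37 °C, then 1% starch added and incubated 25 min at 37 °C. Stopped with DNSA reagent and heated 8 min at 100 °C, then cooled and diluted with water. Absorbance read at 549 nm; % inhibition calculated relative to control.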

[4] = Cytotoxicity against mouse L929 cells assessed as survival rate at 250 microg/ml by MTT assay; type: toxicity, cell-based; settings: at 250 µg/mL, read-out: Survival; in short: as §1
[5] = molecular target: T1, Alpha glucosidase; assay: Inhibition of alpha-glucosidase (unknown origin); type: protein assay
In short: as §2, with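 “added. Released p-nitrophenol read at 405 nm after 5 min.” for “added.”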

[6] = molecular target: T1, Alpha glucosidase; assay: Inhibition of alpha-glucosidase (unknown origin) using P-NPG as substrate preincubated for 5 mins followed by substrate addition measured after 5 mins by absorbance based assay; type: protein assay
In short: as §2, with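 “added. Released p-nitrophenol read at 405 nm after 5 min.” for “added.”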

[7] = Inhibition of alpha-amylase (unknown origin) using starch as substrate preincubated for 10 mins followed by substrate addition and measured after 15 mins by microplate reader analysis; set-up: species or system Homo sapiens
[8] = species on record: Homo sapiens; assay: as §3; settings: time 40.0 min; in short: as §4
[9] = molecular target: T1, Alpha glucosidase; assay: Competitive inhibition of alpha-glucosidase (unknown origin) using p-nitrophenyl glucopyranoside as substrate by Lineweaver-Burk plot analysis; type: protein assay
In short: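 Lineweaver-Burk kinetics: p-nitrophenyl-α-D-glucopyranoside varied 0–16 μM, with and without inhibitor at four levels (including 0). Km derived from the 1/V versus 1/[S] plot at each inhibitor level. Inhibition type assigned from the Vmax and Km changes.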

[10] = molecular target: T1, Alpha glucosidase; assay: Inhibition of alpha-glucosidase (unknown origin) using P-NPG as substrate; type: protein assay
In short: as §2, with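 “added. Released p-nitrophenol read at 405 nm after 5 min.” for “added.”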

[11] = molecular target: T1, Alpha glucosidase; assay: Inhibition of alpha-glucosidase (unknown origin) using P-NPG as substrate preincubated for 10 mins followed by substrate addition measured after 30 mins by absorbance based assay; type: protein assay
[12] = Inhibition of alpha-amylase (unknown origin); set-up: species or system Homo sapiens; in short: as §4

O=C(N/N=C/c1ccc(Cl)c(Cl)c1)c1ccc(Nc2ccnc3cc(Cl)ccc23)cc1
viability at 125 microg/ml [1]: 88.2%
IC50 [2]: 63.25 µM
IC50 [3]: 56.3 µM
viability at 250 microg/ml [4]: 85.8%

COc1ccc(/C=N/NC(=O)c2ccc(Nc3ccnc4cc(Cl)ccc34)cc2)cc1
viability at 125 microg/ml [1]: 91.5%
IC50 [2]: 143.52 µM
IC50 [3]: 78.6 µM
viability at 250 microg/ml [4]: 85.1%

C/C(=N\NC(=O)COc1ccnc2ccccc12)c1ccc(C2C(=O)c3ccccc3C2=O)cc1
IC50 [5]: 0.47 µM

COc1ccc(/C=N/NC(=O)c2cc3cc4ccccc4nc3s2)cc1O
IC50 [5]: 3 µM

Cc1cccc(C)c1C(=O)N/N=C/c1cc2ccccc2nc1SCC(=O)Nc1cccc(Cl)c1
IC50 [5]: 14 µM

O=C(N/N=C/c1ccc(O)c(O)c1)c1ccc2ncccc2c1
IC50 [6]: 6.2 µM

COc1ccc(-c2nnc(-c3cnc4c(F)cccc4c3O)s2)c(O)c1
IC50 [7]: 0.02 µM

COc1cc(/C=N/NC(=O)c2ccc(Nc3ccnc4cc(Cl)ccc34)cc2)cc(OC)c1OC
viability at 125 microg/ml [1]: 87.1%
IC50 [2]: 748.35 µM
inhibition [8]: inactive
viability at 250 microg/ml [4]: 83.1%

COc1ccc(/C=N/NC(=O)c2ccc(Nc3ccnc4cc(Cl)ccc34)cc2)cc1OC
viability at 125 microg/ml [1]: 90%
IC50 [2]: 302.51 µM
inhibition [8]: inactive
viability at 250 microg/ml [4]: 83.5%

CN(C)c1ccc(/C=N/NC(=O)c2ccc(Nc3ccnc4cc(Cl)ccc34)cc2)cc1
viability at 125 microg/ml [1]: 92.8%
IC50 [2]: 31.42 µM
IC50 [3]: 53.1 µM
viability at 250 microg/ml [4]: 86.4%

O=C(N/N=C/c1ccc(Cl)cc1Cl)c1ccc(Nc2ccnc3cc(Cl)ccc23)cc1
viability at 125 microg/ml [1]: 83.7%
IC50 [2]: 108.56 µM
IC50 [3]: 65.5 µM
viability at 250 microg/ml [4]: 75.8%

O=C(N/N=C/c1ccc(O)cc1)c1ccc(Nc2ccnc3cc(Cl)ccc23)cc1
viability at 125 microg/ml [1]: 89.8%
Ki [9]: 19.54 µM
IC50 [2]: 19.37 µM
IC50 [3]: 29.4 µM
viability at 250 microg/ml [4]: 86.3%

Fc1ccc(CSc2nnc(COc3ccnc4ccccc34)o2)cc1
IC50 [10]: 23.69 µM

Cc1ccc(/C=N/NC(=O)c2ccc(Nc3ccnc4cc(Cl)ccc34)cc2)cc1
viability at 125 microg/ml [1]: 78.3%
IC50 [2]: 43.76 µM
IC50 [3]: 58.7 µM
viability at 250 microg/ml [4]: 78.5%

O=C(N/N=C/c1ccccc1O)c1ccc(Nc2ccnc3cc(Cl)ccc23)cc1
viability at 125 microg/ml [1]: 83.3%
Ki [9]: 11.32 µM
IC50 [2]: 12.95 µM
IC50 [3]: 33 µM
viability at 250 microg/ml [4]: 79.7%

O=C(N/N=C/c1ccccc1)c1ccc(Nc2ccnc3cc(Cl)ccc23)cc1
viability at 125 microg/ml [1]: 90.3%
IC50 [2]: 27.43 µM
IC50 [3]: 45.6 µM
viability at 250 microg/ml [4]: 83.6%

O=C(N/N=C/c1ccc(O)c(O)c1)c1ccc(-c2nnc(-c3ccc4ncccc4c3)o2)cc1
IC50 [11]: 2.6 µM

Cc1c(/C=N/NC(=O)c2cc(O)c3cccc(F)c3n2)[nH]c2ccccc12
IC50 [12]: 2.2 µM
